{"source": "the M2OR odorant receptor database", "conditions_in_all_cases": "stereoisomer not certain", "key": {"[1]": {"tested_on": "OR2M3 D11N", "sequence (as listed by the source, stated change not applied)": "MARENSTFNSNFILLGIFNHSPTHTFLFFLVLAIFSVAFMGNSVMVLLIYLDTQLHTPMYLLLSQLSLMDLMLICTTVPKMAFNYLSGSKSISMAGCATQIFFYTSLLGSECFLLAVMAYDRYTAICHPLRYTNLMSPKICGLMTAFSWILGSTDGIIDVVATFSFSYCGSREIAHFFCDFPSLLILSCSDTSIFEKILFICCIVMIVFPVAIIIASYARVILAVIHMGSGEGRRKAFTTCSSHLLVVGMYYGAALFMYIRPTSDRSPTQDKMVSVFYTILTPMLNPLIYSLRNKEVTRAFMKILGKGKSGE", "outline": "(§1)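 Values were gathered from published papers (main text and supplementary material), with extra details requested from the original authors when needed, and checked for typos and inconsistencies. Each receptor–molecule pair is called responsive (active) if the original authors judged the measured signal statistically different from baseline, and non-responsive (inactive) otherwise. Assay methods varied by source, often transient mammalian cell-line luciferase assays. Recorded details include cell line, G-protein, co-transfected protein and tags.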"}, "[2]": {"tested_on": "OR2M3 I13L A33G M144T", "outline": "as §1"}, "[3]": {"tested_on": "OR2M3 I13L A33G R266H", "outline": "as §1"}, "[4]": {"tested_on": "OR2M3 I13L A33G", "outline": "as §1"}, "[5]": {"tested_on": "OR2M3 I13L M144T", "outline": "as §1"}, "[6]": {"tested_on": "OR2M3 I13L", "sequence (as listed by the source, stated change not applied)": "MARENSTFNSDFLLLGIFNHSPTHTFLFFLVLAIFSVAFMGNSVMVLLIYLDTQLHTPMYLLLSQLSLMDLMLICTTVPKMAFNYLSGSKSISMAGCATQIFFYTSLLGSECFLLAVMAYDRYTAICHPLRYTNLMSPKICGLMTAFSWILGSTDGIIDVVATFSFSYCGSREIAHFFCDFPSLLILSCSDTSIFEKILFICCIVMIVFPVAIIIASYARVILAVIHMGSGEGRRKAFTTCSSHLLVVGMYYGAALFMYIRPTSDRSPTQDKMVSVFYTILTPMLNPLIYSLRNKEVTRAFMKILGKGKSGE", "outline": "as §1"}, "[7]": {"tested_on": "OR2M3 I198V", "sequence (as listed by the source, stated change not applied)": "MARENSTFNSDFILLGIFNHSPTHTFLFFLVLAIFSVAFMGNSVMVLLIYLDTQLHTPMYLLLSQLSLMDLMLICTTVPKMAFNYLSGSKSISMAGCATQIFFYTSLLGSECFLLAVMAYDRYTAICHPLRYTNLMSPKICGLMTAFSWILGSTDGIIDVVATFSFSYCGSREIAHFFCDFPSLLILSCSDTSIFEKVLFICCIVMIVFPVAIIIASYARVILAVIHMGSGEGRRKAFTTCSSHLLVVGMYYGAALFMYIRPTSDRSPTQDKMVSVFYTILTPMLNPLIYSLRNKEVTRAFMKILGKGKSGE", "outline": "as §1"}, "[8]": {"tested_on": "OR2M3 I289N", "sequence (as listed by the source, stated change not applied)": "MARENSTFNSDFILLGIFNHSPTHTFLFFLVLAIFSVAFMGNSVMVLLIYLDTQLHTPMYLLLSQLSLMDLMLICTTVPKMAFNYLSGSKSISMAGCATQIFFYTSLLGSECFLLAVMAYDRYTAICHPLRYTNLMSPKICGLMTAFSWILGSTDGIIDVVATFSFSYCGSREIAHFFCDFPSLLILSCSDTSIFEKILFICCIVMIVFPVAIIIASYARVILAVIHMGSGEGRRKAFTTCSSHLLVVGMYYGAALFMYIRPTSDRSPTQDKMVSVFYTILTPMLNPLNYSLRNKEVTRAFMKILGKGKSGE", "outline": "as §1"}, "[9]": {"tested_on": "OR2M3 L63F", "sequence (as listed by the source, stated change not applied)": "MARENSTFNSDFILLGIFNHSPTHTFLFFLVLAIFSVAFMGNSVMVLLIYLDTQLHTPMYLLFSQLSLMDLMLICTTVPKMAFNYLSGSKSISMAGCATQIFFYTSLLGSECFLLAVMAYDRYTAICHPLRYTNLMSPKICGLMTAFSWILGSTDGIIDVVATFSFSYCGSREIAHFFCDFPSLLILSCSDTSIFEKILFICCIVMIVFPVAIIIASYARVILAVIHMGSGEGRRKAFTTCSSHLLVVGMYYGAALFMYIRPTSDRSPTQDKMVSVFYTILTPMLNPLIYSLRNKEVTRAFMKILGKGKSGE", "outline": "as §1"}, "[10]": {"tested_on": "OR2M3 M144T", "sequence (as listed by the source, stated change not applied)": "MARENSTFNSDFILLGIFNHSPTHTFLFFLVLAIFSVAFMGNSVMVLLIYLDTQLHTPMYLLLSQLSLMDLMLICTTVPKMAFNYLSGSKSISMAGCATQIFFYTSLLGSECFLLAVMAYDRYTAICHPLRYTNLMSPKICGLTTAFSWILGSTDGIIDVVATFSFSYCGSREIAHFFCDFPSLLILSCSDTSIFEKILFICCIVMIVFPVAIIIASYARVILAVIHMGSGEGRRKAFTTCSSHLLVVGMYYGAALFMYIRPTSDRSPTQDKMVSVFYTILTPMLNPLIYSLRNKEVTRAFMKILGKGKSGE", "outline": "as §1"}}}
{"compound": "CCC(S)C(C)CO", "note": "(stereo not given)", "values": [{"measurement": "odorant receptor agonist call", "setting": "[1]", "value": "active"}, {"measurement": "odorant receptor agonist call", "setting": "[2]", "value": "inactive"}, {"measurement": "odorant receptor agonist call", "setting": "[3]", "value": "active"}, {"measurement": "odorant receptor agonist call", "setting": "[4]", "value": "active"}, {"measurement": "odorant receptor agonist call", "setting": "[5]", "value": "active"}, {"measurement": "odorant receptor agonist call", "setting": "[6]", "value": "active"}, {"measurement": "odorant receptor agonist call", "setting": "[7]", "value": "active"}, {"measurement": "odorant receptor agonist call", "setting": "[8]", "value": "inactive"}, {"measurement": "odorant receptor agonist call", "setting": "[9]", "value": "inactive"}, {"measurement": "odorant receptor agonist call", "setting": "[10]", "value": "active"}]}
